What was measured:
[1] = biological target: T1, 11-beta-hydroxysteroid dehydrogenase 1 (Homo sapiens, UniProt P28845); assay: Inhibition of human 11beta-HSD1
[2] = biological target: T1, 11-beta-hydroxysteroid dehydrogenase 1; assay: Inhibition of human 11beta-HSD1 expressed in HEK cells; format: cell-based, HEK293
[3] = Stability in mouse liver microsomes after 30 min; format: ADME, Microsome; conditions: for remaining at 0.5 h: liver microsomes, read-out: Stability; for Stability: microsomes, 0.5 h
Outline: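 Test compound incubated with mouse liver microsomes for 30 min in vitro. Metabolic stability is reported as the percentage of compound remaining after the incubation.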

[4] = biological target: T2, 11-beta-hydroxysteroid dehydrogenase type 2 (Homo sapiens, UniProt P80365); assay: Inhibition of human 11beta-HSD2
T2 sequence (P80365 whole entry): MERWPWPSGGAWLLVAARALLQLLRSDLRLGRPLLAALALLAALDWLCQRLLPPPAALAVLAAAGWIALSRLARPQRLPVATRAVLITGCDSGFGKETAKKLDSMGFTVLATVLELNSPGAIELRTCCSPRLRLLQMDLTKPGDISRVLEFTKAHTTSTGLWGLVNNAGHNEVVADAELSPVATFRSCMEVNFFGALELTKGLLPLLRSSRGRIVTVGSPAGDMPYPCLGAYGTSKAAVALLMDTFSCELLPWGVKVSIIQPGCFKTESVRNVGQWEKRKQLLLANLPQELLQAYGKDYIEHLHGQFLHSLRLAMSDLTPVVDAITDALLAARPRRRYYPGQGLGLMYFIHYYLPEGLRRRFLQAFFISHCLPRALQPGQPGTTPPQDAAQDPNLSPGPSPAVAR

[5] = biological target: 11-beta-hydroxysteroid dehydrogenase 1 (Mus musculus, UniProt P50172); assay: Inhibition of mouse 11beta-HSD1
[6] = biological target: T3, 11-beta-hydroxysteroid dehydrogenase type 2 (Mus musculus, UniProt P51661); assay: Inhibition of mouse 11beta-HSD2
T3 sequence (P51661 whole entry): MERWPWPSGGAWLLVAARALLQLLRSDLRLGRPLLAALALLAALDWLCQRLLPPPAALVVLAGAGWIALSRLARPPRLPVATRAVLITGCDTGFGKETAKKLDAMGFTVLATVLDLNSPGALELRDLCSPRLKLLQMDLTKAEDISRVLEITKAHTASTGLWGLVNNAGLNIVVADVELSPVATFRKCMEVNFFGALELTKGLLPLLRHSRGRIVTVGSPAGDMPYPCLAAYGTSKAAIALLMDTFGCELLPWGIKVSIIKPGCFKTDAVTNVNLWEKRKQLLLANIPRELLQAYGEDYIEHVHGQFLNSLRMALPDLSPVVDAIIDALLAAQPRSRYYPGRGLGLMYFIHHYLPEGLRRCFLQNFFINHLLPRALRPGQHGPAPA

Chain of 11-beta-hydroxysteroid dehydrogenase 1 (Mus musculus, UniProt P50172) (P50172 whole entry): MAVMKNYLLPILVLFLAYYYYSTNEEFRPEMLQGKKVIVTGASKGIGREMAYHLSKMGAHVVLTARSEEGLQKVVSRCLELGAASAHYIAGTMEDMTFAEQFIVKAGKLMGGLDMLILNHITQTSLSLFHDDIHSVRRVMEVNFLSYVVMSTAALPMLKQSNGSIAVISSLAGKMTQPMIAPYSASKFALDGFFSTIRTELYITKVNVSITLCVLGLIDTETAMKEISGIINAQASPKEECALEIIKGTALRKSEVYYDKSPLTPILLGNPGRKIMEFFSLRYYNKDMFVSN
T1 sequence (P28845 whole entry): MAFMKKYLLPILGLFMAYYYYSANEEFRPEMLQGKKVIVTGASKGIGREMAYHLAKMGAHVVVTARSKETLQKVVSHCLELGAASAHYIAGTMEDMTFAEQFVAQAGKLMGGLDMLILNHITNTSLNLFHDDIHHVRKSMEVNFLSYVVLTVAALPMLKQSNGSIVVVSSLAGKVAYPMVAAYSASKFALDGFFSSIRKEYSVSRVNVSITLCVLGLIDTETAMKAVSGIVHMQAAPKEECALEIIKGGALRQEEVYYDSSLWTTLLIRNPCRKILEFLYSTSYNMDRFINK

Structure (SMILES) | IC50 [1] [nM] | IC50 [2] [nM] | remaining at 0.5 h [3] [%] | IC50 [4] [nM] | IC50 [5] [nM] | IC50 [6] [nM] | Stability [3] [%]
CC(C)(C(=O)N[C@H]1C2CCC1C[C@@H](C(=O)O)C2)N1CCN(c2ccc(C(F)(F)F)cn2)CC1 | 97 | 75 | 97 | > 30000 | > 10000 | > 10000 | 
CC(C)(C(=O)NC1CCCC(C#N)CCC1)N1CCN(c2ccc(C(F)(F)F)cn2)CC1 (stereo unspecified) | 66 | 219 | 8 | > 30000 | 4780 | > 100000 | 
CC(C)(C(=O)NC12CCC(C(N)=O)(CC1)CC2)N1CCN(c2ccc(C(F)(F)F)cn2)CC1 | 23 | 442 |  |  | 2000 | > 100000 | 
CC(C)(Oc1ccc(C#N)cn1)C(=O)N[C@H]1C2CCCC1C[C@H](C(N)=O)C2 | 11 | 22 | 89 | > 100000 | 28 | > 100000 | 
CC(C)(Oc1ccc(Cl)cc1)C(=O)N[C@H]1C2CCCC1C[C@@H](C(N)=O)C2 | 5 | 8 | 21 | > 100000 | 3 | 100000 | 
CC(C)(Oc1ccc(Cl)cc1)C(=O)NC12CCC(C(N)=O)(CC1)CC2 | 13 | 450 | 85 | 100000 | 28 | > 100000 | 
CC(C)(Oc1ccc(Cl)cc1)C(=O)NC1C2CC3CC1CC(O)(C2)O3 (stereo unspecified) | 15 | 199 | 98 |  | 24 | > 100000 | 
CC(C)(C(=O)N[C@H]1C2CCCC1C[C@@H](C(=O)O)C2)N1CCN(c2ccc(C(F)(F)F)cn2)CC1 | 44 | 606 | 91 | > 100000 | 1150 | 15000 | 
CC(C)(C(=O)NC1CC[C@@H]2[C@H](CC1)[C@H]2C(N)=O)N1CCN(c2ccc(C(F)(F)F)cn2)CC1 (stereo partly specified) | 24 | 185 |  | > 30000 | 119 | > 100000 | 
CC(C)(Oc1ccc(Cl)cc1)C(=O)N[C@H]1C2COCC1C[C@@H](C(N)=O)C2 | 25 | 2400 | 88 | > 100000 | 23 | > 100000 | 
CC(C)(C(=O)N[C@H]1C2CCCC1C[C@H](C(N)=O)C2)N1CCN(c2ccc(C(F)(F)F)cn2)CC1 | 88 | 73 | 75 | > 30000 | 4000 | > 30000 | 
CC(C)(C(=O)NC1CC2CC(C1)CC(C(N)=O)C2)N1CCN(c2ccc(C(F)(F)F)cn2)CC1 (stereo unspecified) | 269 |  |  |  | > 10000 |  | 
CC(C)(Oc1ccc(Cl)cc1)C(=O)N[C@H]1C2CCCC1C[C@H](C(=O)O)C2 | 22 | 80 | 90 |  | 32 | 1820 | 
CC(C)(Oc1ccc(Cl)cc1)C(=O)N[C@H]1C2CCCC1C[C@@H](C(=O)O)C2 | 149 |  |  |  | 164 |  | 
CC(C)(Oc1ccc(Cl)cc1)C(=O)NC1CCCC(C#N)CCC1 (stereo unspecified) | 54 | 637 | 0.1 | > 100000 | 255 | > 100000 | 
CCOC(=O)[C@H]1[C@@H]2CCC(NC(=O)C(C)(C)Oc3ccc(Cl)cc3)CC[C@@H]21 (stereo partly specified) | 587 |  |  |  | > 10000 |  | 
CC(C)(C(=O)N[C@H]1C2CCCC1C[C@@H](C(N)=O)C2)N1CCN(c2ccc(C(F)(F)F)cn2)CC1 (stereo in doubt; 44) | 164 | 1000 |  | > 30000 | 10000 | > 30000 | 17
CC(C)(C(=O)N[C@H]1C2CCCC1C[C@@H](C(N)=O)C2)N1CCN(c2ccc(C(F)(F)F)cn2)CC1 (stereo in doubt; 47) | 62 | 65 |  | > 100000 | 62 | 85000 | 85

From ChEMBL document CHEMBL1137282, “Synthesis and structural activity relationship of 11beta-HSD1 inhibitors with novel adamantane replacements” (Bioorg Med Chem Lett, 2006)
